Test: Toxicity liver stage against HepG2, at 10uM
Format: cell-based
Parameters: test concentration 10 uM, cell line HepG2-A16-CD81EGFP
Conditions: human, HepG2-A16-CD81EGFP cells; read-out: INHIBITION
Summary of the method: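 Uninfected HepG2-A16-CD81EGFP cells, 3 × 10^3 per well, 1536-well, plated on prespotted compound at 10 μM final, parasite-free screening media added to match infected plates; puromycin 10 μM positive, DMSO 0.5% negative; run in parallel with 48 h PbLuc assay at 37 °C, 5% CO2; viability by CellTiter-Glo luminescence, normalized to controls.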

SMILES	cytotoxicity at 10 µM
Cn1ncc(C(=O)O)c1C(=O)Nc1nc2ccc(Br)cc2s1	12.5%
Cc1cccc(CC(=O)Nc2cccnc2N2CCC(CO)CC2)c1	-2.23%
Cc1noc([C@@H]2CCO[C@@H]3CCN(C(=O)Cc4ccsc4)C[C@@H]32)n1	10.4%
CC(C)n1cnnc1CN(C)C(=O)c1cc(COc2ccccc2)[nH]n1	4.58%
O=C1CN(c2ccc(CNC(=O)c3cccnc3O)cc2F)CCN1	5.04%
CC(C)(NS(C)(=O)=O)C(=O)NCCc1csc2ccccc12	0.694%
CCS(=O)(=O)CC(=O)N1CCCC(c2noc(C(C)C)n2)C1 (configuration not stated)	-4.78%
Cc1cn2cc(-c3nc4c([nH]3)CCCNC4=O)nc2s1	5.48%
CCc1nc(C(=O)NCc2ccc(N3CCNC(=O)C3)c(F)c2)c[nH]1	-7.12%
Cc1cc(CN2CCN(C(C)C(=O)NCc3cccs3)CC2)no1 (configuration not stated)	-0.335%
COCCN(Cc1cccc(OCCO)c1)Cc1ccccc1F	-9.53%
c1ccc2nc(N3CCOC(Cn4cncn4)C3)cnc2c1 (configuration not stated)	-11.5%
CC(C)c1nn(C)c(Cl)c1CNCc1ccc2c(c1)OCO2	-1.77%
Cc1ncsc1CCN(C)Cc1ccc(CO)o1	-15.3%
COc1nc2c(cc1C(=O)NCCCc1nnc(N)s1)CCC2	4.37%
N#Cc1nccnc1N1CCC(c2nc(C(F)(F)F)c[nH]2)CC1	4.25%
NC(=O)CN1CCCC(C(=O)N2CCC(Oc3ncccn3)CC2)C1 (configuration not stated)	-41.6%
CCOC(=O)N(C)CC(=O)NCCc1coc(-c2ccc(C)cc2)n1	-13.9%
CSc1ccc(CN(C(=O)c2cc(C)[nH]c(=O)c2)C2CC2)cc1	-49.5%
Cc1ccsc1C(=O)N(C)Cc1ccncc1	-4.54%
COC(=O)NCC(=O)N1CCCC1c1nc(-c2ccccc2F)c[nH]1 (configuration not stated)	8.01%
COC(=O)[C@@H]1C[C@@H](NC(=O)CN2C(=O)N(C)Cc3ccccc32)CN1C	-2.62%

SMILES	cytotoxicity at 10 µM
CN1C[C@@H]2CN(C(=O)C3CCOC3)C[C@@H]2C1=O (some centres not stated)	-127%
CN(CCc1ccncc1)C(=O)C1CSCN1C(=O)CC(C)(C)C (configuration not stated)	10.2%
O=C(Cc1ccon1)N(CCC(F)(F)F)C1CCCC1	-9.36%
Cc1ccc(-c2ccnc(NC(C)c3c(C)n[nH]c3C)n2)c(C)n1 (configuration not stated)	4.51%
CSCc1cccc(S(=O)(=O)NCCCN2CCOCC2)c1	-8.63%
CS(=O)(=O)c1ccc(CNC(=O)N2CCC(c3ccccc3)CC2)cc1	-0.884%
O=C(c1ccco1)N1CCC2(CCCN(c3ncc(F)cn3)C2)C1 (configuration not stated)	-88.4%
Cn1cc(CNC(=O)C2CCCN(Cc3cccc(F)c3)C2)cn1 (configuration not stated)	3.44%
CCOCc1ncn2c1CN(C(=O)Nc1ccccc1)CC2	3.54%
COc1ccc(-n2cccn2)c(CN2CCC3(CCCNC3)C2)c1 (configuration not stated)	-1.09%
CS(=O)(=O)c1cn[nH]c1C1CCCCN1C(=O)c1cncs1 (configuration not stated)	-19.1%
CN1CCN(c2nc(O)c3c(-c4ccccn4)ccnc3n2)CC1	-6.6%
COc1cccc(CC(=O)N2CCC3(CC2)OCCCC3O)c1OC (configuration not stated)	-5.7%
CCOCC1CN(C2CCCC2)Cc2cnn(CC3CCOCC3)c21 (configuration not stated)	-9.13%
c1cc2c(cc1C[C@@H]1CC[C@H](CN3CCCOCC3)O1)OCO2	-12.9%
CCn1c(SC)nnc1C1CCN(C(=O)N2CCCC2)CC1	-0.78%
COc1ccccc1C(=O)NS(=O)(=O)c1cccc(C#N)c1	-6.52%
CCNC(=O)NC(=O)CNc1cc(C(=O)OC)cc(C(F)(F)F)c1	-7.03%
COc1ccc(N2CCN(C(=O)CCn3nnnc3C)CC2(C)C)cc1	10.4%
COc1ccc(F)cc1C(=O)N(C)Cc1cc(C)on1	0.35%
CN1CCN(C(=O)c2[nH]nnc2Nc2ccccc2F)CC1	1.36%
Cc1ccccc1N1CCN(C(=O)c2ccc[nH]2)C(C)C1 (configuration not stated)	-8.68%

SMILES	cytotoxicity at 10 µM
O=S(=O)(c1cccc(F)c1)N1CC[C@H]2[C@H]1CCN2c1ncccn1	-4.35%
Cc1cc(NCC2(O)CCOCC2)c2ccccc2n1	-13.3%
CC(=O)N(Cc1noc(C)n1)C1CCN(Cc2cccc(C#N)c2)C1 (configuration not stated)	-0.645%
CCN(CC)S(=O)(=O)CC(=O)N1CCc2ccc(C)cc21	-5.77%
CCN1CCCC(O)(c2nc(C)c(CCOc3ccccc3Cl)s2)CC1 (configuration not stated)	-26.2%
CCc1nc(C)c([C@H]2CN(C)C[C@@H]2C(=O)NCc2ccccc2OC)[nH]1	0.15%
CN(C)[C@@H]1CN(C(=O)Cc2ccc(F)cc2)[C@@H]2CCCO[C@H]12	3.88%
Cc1cnc(N2CCC[C@@H]3CN(CC(=O)N(C)C)C[C@@H]32)nc1	11.4%
COc1ncccc1-c1cc(C(=O)NC2CC2)ccn1	-11.8%
CC[C@H](Cn1ncc2ccccc2c1=O)NC(=O)c1cnc(C)cn1	5.98%
Cn1cc(C2CCCN2CCCc2nc(-c3cccs3)no2)cn1 (configuration not stated)	-6.88%
CN(C)c1cccc(CNC(=O)Nc2cc(C#N)ccc2Cl)n1	21.6%
CCCc1nccn1-c1ccncc1	17.3%
COC(=O)Cn1c(=O)[nH]c2cn(-c3ccc(Cl)cc3)c(=O)n21	23.7%
CNc1ncc(CN(C)C(=O)CCc2cc3n(n2)CCCNC3)cn1	-13.5%
CN(C)C[C@@H]1CCC[C@@H]2CN(c3ncccn3)C[C@@H]21	5.85%
CC(C)CN1CC[C@@H]2[C@H](CC1)N(C(=O)c1ccccc1)CCS2(=O)=O	-128%
Cc1nccc(CN2CC[C@@]3(CCCN3Cc3ccccc3)[C@@H](O)C2)n1	-6.05%
CCCN1CCN(C(=O)c2cccc3cccnc23)[C@H]2CS(=O)(=O)C[C@H]21	4.36%
Cn1c(CO)nnc1CC1CCN(Cc2ccc(C#N)cc2)CC1	4.98%
CCc1nc(C)c([C@H]2CN(C)C[C@@H]2C(=O)Nc2ccc3[nH]ncc3c2)[nH]1	-1.67%
COCC(=O)N1CCC(c2n[nH]c3nccnc23)CC1	-8.38%

SMILES	cytotoxicity at 10 µM
O=C(CCc1ccco1)Nc1cc(C(F)(F)F)c[nH]c1=O	13.9%
Cc1cc(C)nc(N2CC=C[C@H]2C(=O)NCc2ccc3c(c2)OCO3)n1	0.711%
Cc1cnn(C2CCCN(C(=O)Cc3ccc(C)s3)C2)c1 (configuration not stated)	-13.4%
COCCN1CCO[C@@H]2CN(Cc3cc(OC)cc(OC)c3)C[C@@H]2C1	38.8%
CSc1ccc(CN(C)Cc2noc(C(C)(C)C)n2)cc1	-8.58%
CC(C)c1noc(C(C)N2CCN(Cc3noc(C(C)(C)C)n3)CC2)n1 (configuration not stated)	-14.6%
COc1ccc2c(c1)C(C(=O)NCCCN1CCN(C)CC1)CC(=O)N2 (configuration not stated)	11.2%
O=C(c1cccc(-n2cnnc2)c1)N1C[C@@H](O)[C@H](N2CCOCC2)C1	2.26%
NC(=O)C1CN(C(=O)Nc2ccccc2SC(F)(F)F)CCO1 (configuration not stated)	-8.3%
O=C1N(Cc2cccc(F)c2)CCC12CCCN(c1ncc(F)cn1)C2 (configuration not stated)	0.797%
CS(=O)(=O)N1CCC(CNC(=O)C2CCCC2)CC1	1.2%
CCOc1ccccc1N1CCN(C(=O)NCc2cc[nH]n2)CC1	5.48%
CCc1nc(C)c([C@H]2CN(C)C[C@@H]2C(=O)NCc2ccccn2)[nH]1	2.77%
Cc1cc(C)n(CC2CCCN2C(=O)CCCc2ccccn2)n1 (configuration not stated)	-0.395%
Cc1csc(N2CCCN(C(=O)Cc3ccc(C)s3)CC2)n1	-12%
O=C(CN1CC(n2cccn2)C1)NCCC1=CCCCC1	-8.25%
CCOc1ccc(CC(CNC(=O)c2ccoc2C)C(N)=O)cc1 (configuration not stated)	7.87%
O=C([C@H]1C[C@H]2OCC[C@H]2N(C(=O)c2ccncc2)C1)N1CCCCO1	-6.77%
CC(C)(C)C(O)CN1CCN(C(=O)c2cccc3[nH]ncc23)CC1 (configuration not stated)	5.93%
O=C(NCCc1c[nH]cn1)c1ccc(S(=O)(=O)NC2CCOC2)cc1 (configuration not stated)	-1.91%
COc1ccc(CNc2nc(N3CCOCC3)ns2)cc1	-4.77%
Cc1nc(C)n(CC2CCCN2Cc2nc(-c3ccco3)no2)n1 (configuration not stated)	-4.39%

SMILES	cytotoxicity at 10 µM
CC(C)NC(=O)Nc1ccc(-c2nc(C(C)C)no2)cc1	-8.56%
CC(C)CN1C(=O)C2(CCN(Cc3cccs3)C2)c2ccccc21 (configuration not stated)	10.1%
Cc1ccc(CN2CCc3c(C(=O)N(C)C)n[nH]c3C2)o1	2.14%
Cc1cccc(C(=O)N2CCC3(CC2)CC(c2ccccc2)C(=O)N3)c1 (configuration not stated)	17.8%
CC(C)S(=O)(=O)N(C)C(=O)CCc1ccsc1	5.2%
CN(Cc1nnc(C2CC2)n1C)C1CCN(Cc2ccc(F)cc2)C1 (configuration not stated)	-7.17%
COc1cc(C(=O)N(Cc2ccco2)C2CC2)cc2c1OCCO2	2.35%
Fc1ccc(CNCc2nnc3n2CC(C(F)(F)F)CC3)c(F)c1 (configuration not stated)	0.411%
CCc1csc(C2CCCN(C(=O)c3ccc(OC)nn3)C2)n1 (configuration not stated)	-8.8%
Cc1noc(C)c1CNCc1ccccc1N(C)C1CCN(C)CC1	4.69%
CC(C)N(C)Cc1cn2c(n1)CN(C(=O)Cc1ccsc1)CC2	-11.1%
O=C(C1CCCC1)N1CCCC2(CCN(c3cnccn3)CC2)C1	9.53%
CC(C)NCc1cc2n(n1)CCN(C1CCCCC1)C2	-8.9%
CC(CN1CCOCC1)NC(=O)c1cccc2cn[nH]c12 (configuration not stated)	-7.18%
CC(C)(C)n1cc(C2=CCN(CCc3ccccn3)CC2)cn1	-0.505%
CC(=O)C1(c2ccccc2)CCN(C(=O)c2ccn3nnnc3c2)CC1	-4.97%
CCc1ncncc1C(=O)N1CCCC(n2nc(C)nc2C)C1 (configuration not stated)	-6.54%
CCn1nc(C)c(CN2CCC(c3ccc(C(=O)O)cc3)C2)c1C (configuration not stated)	4.22%
Cn1cccc1C(=O)N1C[C@@H]2CCCO[C@@H]2[C@H](N2CCOCC2)C1	-1.19%

— ChEMBL document CHEMBL4513216, “Probing the Open Global Health Chemical Diversity Library for Multistage-Active Starting Points for Next-Generation Antimalarials” (ACS Infect Dis, 2020)
